Here are results for nine compounds from ChEMBL document CHEMBL1135880, “Synthesis and X-ray studies of chiral allosteric modifiers of hemoglobin” (J Med Chem, 2002).

Assay [1] addresses T1, Hemoglobin HbA (Homo sapiens) (UniProt P69905+P68871). Kind of assay: The Hill coefficient at 50% saturation (n50) in the presence of effector. The assay is classed as protein-complex assay. In short, it runs like this:
(§1)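 Human whole blood; DMSO stock 200 mM, final 5 mM effector, DMSO-only control. Duplicate samples equilibrated ~10 min at 37 °C in tonometers against gas mixtures of 2.95%, 5.85% and 8.75% O2 with 5.8% CO2, balance N2. pO2 and sO2 read on blood gas analyzer and co-oximeter. P50 and n50 from nonlinear regression; ΔP50 = P50 effector − P50 control.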

In assay [2] the target is T1, Hemoglobin HbA (Homo sapiens). Briefly: Ability to right-shift the oxygen equilibrium curves (OECs) quantified by ability to increase in P50 at which Hb was 50% saturated with oxygen in the presence of the effector at the concentration of 5 mM. The class given is functional. In short, it runs like this: as §1
The target is the same in assay [3]. Briefly: The difference in the partial pressure of oxygen at 50% saturated Hb. The class given is functional. In short, it runs like this:
as §1

Assay [4] has the same target. Briefly: Ratio of […] (P50 control value with no effector present 5.0 mmHg, in case of DMSO is 4.7 mmHg ). The class given is functional.
Assay [5] has the same target. Kind of assay: Oxygen pressure in mmHg at which Hb is 50% saturated with oxygen at 50-60 uM heme concentration and in the presence of 0.5 mM effector. The assay is classed as functional.
Assay [6] shares this target. Kind of assay: Ability to right-shift the oxygen equilibrium curves (OECs) quantified by ability to increase in P50 in whole blood analyses. The assay is classed as functional, tissue-based. Put shortly: as §1
Assay [7] has the same target. Kind of assay: Ability to right-shift the oxygen equilibrium curves (OECs) quantified by ability to increase in P50 at which Hb was 50% saturated with oxygen in the […] of the effector. The assay is classed as functional.
For assay [8] the target is unchanged. Briefly: The Hill coefficient at 50% saturation (n50) between 40 and 60% oxygen saturation (n50 control value with no effector present, 2.7). The class given is protein-complex assay.

T1 sequence (P68871 2-147 partner limits assumed): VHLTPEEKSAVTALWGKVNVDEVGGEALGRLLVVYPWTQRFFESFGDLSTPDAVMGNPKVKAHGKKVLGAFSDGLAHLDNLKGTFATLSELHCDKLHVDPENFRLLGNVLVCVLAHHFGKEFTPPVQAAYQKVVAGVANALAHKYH
T1 sequence (P69905 2-142 limits assumed): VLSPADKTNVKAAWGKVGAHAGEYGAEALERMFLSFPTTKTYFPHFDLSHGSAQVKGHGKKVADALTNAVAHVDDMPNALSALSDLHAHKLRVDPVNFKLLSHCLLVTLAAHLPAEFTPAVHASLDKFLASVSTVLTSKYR

As for `Cc1cc(C)cc(NC(=O)Cc2ccc(OC3(C(=O)N[C@H](CC(=O)O)C(=O)O)CCCC3)cc2)c1`, in assay [1], the n50e came to 1.9. Moreover, the P50e in assay [2] came out at 55.3 mmHg; in assay [5] it was 16.1 mmHg; in assay [7], 50.2 mmHg. The same compound had a Delta P50 in assay [3] of 26.6. For the same compound, the P50e / P50c in assay [4] turned out to be 3.2. In addition, the P50c in assay [6] was 26.2 mmHg. This compound came in with a Hill coefficient (n50) in assay [8] of 2.6.

Regarding `CSCC[C@H](NC(=O)C1(Oc2ccc(CC(=O)Nc3cc(C)cc(C)c3)cc2)CCCC1)C(=O)O`, the n50e in assay [1] came out at 2.3. Moreover, the figures for the P50e in assay [2], in assay [5] and in assay [7] were 56.8 mmHg, 18.1 mmHg and 50.7 mmHg, respectively. In assay [3], this compound had a Delta P50 of 26.6. For the same compound, the P50e / P50c in assay [4] worked out at 3.6. Further, the P50c in assay [6] came out at 27.1 mmHg. The Hill coefficient (n50) in assay [8] stood at 2.6.

For the compound `Cc1cc(C)cc(NC(=O)Cc2ccc(OC3(C(=O)N4CCC[C@H]4C(=O)O)CCCC3)cc2)c1`, the n50e in assay [1] stood at 2.3. The figures for the P50e in assay [2], in assay [5] and in assay [7] were 42.5 mmHg, 13.5 mmHg and 41.1 mmHg, respectively. The compound also came in with a Delta P50 in assay [3] of 17. Also, in assay [4], the P50e / P50c was 2.7. The P50c in assay [6] stood at 24.8 mmHg. Also, the Hill coefficient (n50) in assay [8] is 2.7.

As to `Cc1cc(C)cc(NC(=O)Cc2ccc(OC3(C(=O)N[C@@H](C(=O)O)C(C)C)CCCC3)cc2)c1`, in assay [1], the n50e amounted to 1.9. Moreover, the P50e in assay [2] amounted to 57.3 mmHg; in assay [5], 13.9 mmHg; in assay [7], 56.6 mmHg. In assay [3], the Delta P50 came to 30.2. Besides, in assay [4], the P50e / P50c came to 2.8. Besides, the P50c in assay [6] was found to be 26.7 mmHg. Besides, the Hill coefficient (n50) in assay [8] was found to be 2.6.

On to `Cc1cc(C)cc(NC(=O)Cc2ccc(OC3(C(=O)N[C@@H](C(=O)O)C(C)O)CCCC3)cc2)c1` (some centres not stated), for which, in assay [1], the n50e worked out at 2.2. In addition, the figures for the P50e in assay [2], in assay [5] and in assay [7] were 41.1 mmHg, 14.3 mmHg and 39.7 mmHg, respectively. Also, in assay [3], the Delta P50 worked out at 12.9. The P50e / P50c in assay [4] was 2.9. The P50c in assay [6] was found to be 27.5 mmHg. Also, in assay [8], the Hill coefficient (n50) amounted to 2.6.

Take `Cc1cc(C)cc(NC(=O)Cc2ccc(OC3(C(=O)N[C@H](Cc4ccc(O)cc4)C(=O)O)CCCC3)cc2)c1`: in assay [1], the n50e was 2. In addition, the figures for the P50e in assay [2], in assay [5] and in assay [7] were 49 mmHg, 48.6 mmHg and 47 mmHg, respectively. This compound also displayed a Delta P50 in assay [3] of 20.8. In addition, the P50e / P50c in assay [4] is 9.7. In assay [6], the P50c was determined as 27.2 mmHg. In addition, the Hill coefficient (n50) in assay [8] was 2.3.

With `Cc1cc(C)cc(NC(=O)Cc2ccc(OC3(C(=O)N[C@H](C)C(=O)O)CCCC3)cc2)c1`, the n50e in assay [1] was found to be 1.7. For the same compound, the figures for the P50e in assay [2], in assay [5] and in assay [7] were 52.1 mmHg, 13.8 mmHg and 50.3 mmHg, respectively. The Delta P50 in assay [3] is 21.9. Further, in assay [4], the P50e / P50c is 2.8. Also, in assay [6], the P50c came out at 29.4 mmHg. Besides, the Hill coefficient (n50) in assay [8] was 2.6.

Take `Cc1cc(C)cc(NC(=O)Cc2ccc(OC3(C(=O)N[C@H](CO)C(=O)O)CCCC3)cc2)c1`: in assay [1], the n50e is 2.1. In addition, the P50e in assay [2] is 34 mmHg; in assay [5], 11.2 mmHg; in assay [7] it was 31.1 mmHg. For the same compound, the Delta P50 in assay [3] came out at 5.4. In assay [4], the P50e / P50c is 2.3. For the same compound, the P50c in assay [6] came out at 27.1 mmHg. The compound further showed a Hill coefficient (n50) in assay [8] of 2.6.

Consider `Cc1cc(C)cc(NC(=O)Cc2ccc(OC3(C(=O)N[C@H](C(=O)O)C(C)C)CCCC3)cc2)c1`, for which the n50e in assay [1] was found to be 2. In addition, the P50e in assay [2] turned out to be 54.8 mmHg; in assay [5], 13 mmHg; in assay [7], 53.9 mmHg. The Delta P50 in assay [3] came out at 28.6. Besides, in assay [4], the P50e / P50c was determined as 2.6. The P50c in assay [6] was 25.7 mmHg. The compound also registered a Hill coefficient (n50) in assay [8] of 2.7.
